Data published in ChEMBL document CHEMBL2021897, “Synthesis and SAR of 1,3-thiazolyl thiophene and pyridine derivatives as potent, orally active and S1P₃-sparing S1P₁ agonists” (Bioorg Med Chem Lett, 2012).
The source made the active and inactive calls. No cut-off for these calls is given here.

What was measured:
[1] = biological target: Sphingosine 1-phosphate receptor 1 (Homo sapiens, UniProt P21453); assay: Agonist activity at human S1P1 receptor by [S35]GTPgammaS binding assay; assay type: functional
Method in brief: (§1)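 GTPγS binding at human S1P1 and S1P3 receptors. EC50 is the mean of two experimental determinations.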

[2] = biological target: Sphingosine 1-phosphate receptor 3 (Homo sapiens, UniProt Q99500); assay: Agonist activity at human S1P3 receptor by [S35]GTPgammaS binding assay; assay type: functional; method in brief: as §1
Rattus norvegicus [3] = assay: Immunosuppressive activity in po dosed LEW rat transplanted with spleen cells of WKAH rat assessed as inhibition of enlargement of draining popliteal lymph node administered qd for 4 days; assay type: functional; conditions: 96 h, read-out: ID50 (the source's name)
Method in brief: (§2)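 Spleen cells from WKAH rats were injected into the footpads of LEW rats to induce draining popliteal lymph node enlargement. Dosing was oral, once daily for four days from the day of cell injection (day 0). Lymph node weight was measured on day 4. Values are the mean of five rats; ID50 is derived from at least three doses.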

Rattus norvegicus [4] = assay: Immunosuppressive activity in LEW rat transplanted with spleen cells of WKAH rat assessed as inhibition of enlargement of draining popliteal lymph node at 1 mg/kg, po qd for 4 days; assay type: functional; conditions: for inhibition in vivo at 1 mg/kg: 96 h; method in brief: as §2
Homo sapiens = organism: Homo sapiens; assay: Selectivity ratio of EC50 for human S1P3 receptor to EC50 for human S1P1 receptor
[5] = biological target: T1, Peroxisome proliferator-activated receptor alpha (Homo sapiens) (UniProt Q07869); assay: Agonist activity at PPARalpha; assay type: functional
T1 sequence (whole entry): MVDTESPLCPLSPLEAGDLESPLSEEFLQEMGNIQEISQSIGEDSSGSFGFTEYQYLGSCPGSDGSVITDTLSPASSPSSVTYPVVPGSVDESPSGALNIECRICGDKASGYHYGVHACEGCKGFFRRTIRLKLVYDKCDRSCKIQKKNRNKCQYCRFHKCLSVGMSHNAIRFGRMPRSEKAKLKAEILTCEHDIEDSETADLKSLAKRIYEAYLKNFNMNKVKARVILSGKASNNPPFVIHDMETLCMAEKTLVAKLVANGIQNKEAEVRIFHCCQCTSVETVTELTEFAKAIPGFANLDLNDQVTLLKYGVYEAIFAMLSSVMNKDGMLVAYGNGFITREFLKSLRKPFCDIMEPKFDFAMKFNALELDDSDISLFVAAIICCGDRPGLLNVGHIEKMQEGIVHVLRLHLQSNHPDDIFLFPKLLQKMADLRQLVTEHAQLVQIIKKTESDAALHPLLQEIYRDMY

[6] = Oral bioavailability in cynomolgus monkey at 0.5 mg/kg; assay type: ADME, organism-based, Macaca fascicularis; conditions: in vivo
Method in brief: (§3)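 Single oral dose in Lewis rats (n = 4) or cynomolgus monkeys (n = 2), with plasma parameters derived. Bioavailability was calculated against iv dosing at 1.0 mg/kg in rats (n = 2) and 0.5 mg/kg in monkeys (n = 2).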

[7] = Cmax in cynomolgus monkey at 0.5 mg/kg, po; assay type: ADME, organism-based, Macaca fascicularis; parameters: dose 0.5 mg/kg, route oral; conditions: in vivo; method in brief: as §3
[8] = Clearance in cynomolgus monkey at 0.5 mg/kg, iv; assay type: ADME, organism-based, Macaca fascicularis; parameters: dose 0.5 mg/kg, route intravenous; conditions: in vivo
Method in brief: (§4)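 Single iv administration to Lewis rats at 1.0 mg/kg (n = 2) or cynomolgus monkeys at 0.5 mg/kg (n = 2), with clearance and volume of distribution derived.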

[9] = Tmax in cynomolgus monkey at 0.5 mg/kg, po; assay type: ADME, organism-based, Macaca fascicularis; parameters: dose 0.5 mg/kg, route oral; conditions: in vivo; method in brief: as §3
[10] = Half life in cynomolgus monkey at 0.5 mg/kg, po; assay type: ADME, organism-based, Macaca fascicularis; parameters: dose 0.5 mg/kg, route oral; conditions: in vivo; method in brief: as §3
[11] = AUC (0 to infinity) in cynomolgus monkey at 0.5 mg/kg, po; assay type: ADME, organism-based, Macaca fascicularis; parameters: time infinity, dose 0.5 mg/kg, route oral; conditions: plasma; method in brief: as §3
[12] = Volume of distribution in cynomolgus monkey at 0.5 mg/kg, iv; assay type: ADME, organism-based, Macaca fascicularis; parameters: dose 0.5 mg/kg, route intravenous; conditions: in vivo; method in brief: as §4
[13] = Stability of the compound in presence of enterobacteria from monkey feces contents under anaerobic condition at 3 to 30 uM after 48 hrs; assay type: ADME, tissue-based
Method in brief: (§5)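 Compound solutions at 3.0 and 30 µM were exposed to anaerobic enterobacterial culture fluid from rat cecal contents or monkey feces, grown in prereduced PYF broth, with broth alone as control. Percent compound remaining was traced at 24 and 48 h.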

[14] = Oral bioavailability in Lewis rat at 3 mg/kg; assay type: ADME, organism-based; conditions: in vivo; method in brief: as §3
[15] = Half life in Lewis rat at 3 mg/kg, po; assay type: ADME, organism-based; parameters: dose 3 mg/kg, route oral; conditions: in vivo; method in brief: as §3
[16] = Cmax in cynomolgus monkey at 1 mg/kg, po; assay type: ADME, organism-based, Macaca fascicularis; parameters: dose 1 mg/kg, route oral; conditions: in vivo; method in brief: as §3
[17] = Volume of distribution in Lewis rat at 1 mg/kg, iv; assay type: ADME, organism-based; parameters: dose 1 mg/kg, route intravenous; conditions: in vivo; method in brief: as §4
[18] = AUC (0 to infinity) in Lewis rat at 3 mg/kg, po; assay type: ADME, organism-based; parameters: dose 3 mg/kg, route oral, time infinity; conditions: plasma; method in brief: as §3
[19] = Tmax in Lewis rat at 3 mg/kg, po; assay type: ADME, organism-based; parameters: dose 3 mg/kg, route oral; conditions: in vivo; method in brief: as §3
[20] = Stability of the compound in presence of enterobacteria from rat cecal contents under anaerobic condition at 3 to 30 uM after 24 hrs; assay type: ADME; method in brief: as §5
[21] = Oral bioavailability in cynomolgus monkey at 1 mg/kg; assay type: ADME, organism-based, Macaca fascicularis; conditions: in vivo; method in brief: as §3
[22] = Stability of the compound in presence of enterobacteria from rat cecal contents under anaerobic condition at 3 to 30 uM after 48 hrs; assay type: ADME; method in brief: as §5
[23] = Cmax in Lewis rat at 3 mg/kg, po; assay type: ADME, organism-based; parameters: dose 3 mg/kg, route oral; conditions: in vivo; method in brief: as §3
[24] = Clearance in Lewis rat at 1 mg/kg, iv; assay type: ADME, organism-based; parameters: dose 1 mg/kg, route intravenous; conditions: in vivo; method in brief: as §4
[25] = Half life in cynomolgus monkey at 1 mg/kg, po; assay type: ADME, organism-based, Macaca fascicularis; parameters: dose 1 mg/kg, route oral; conditions: in vivo; method in brief: as §3
[26] = Tmax in cynomolgus monkey at 1 mg/kg, po; assay type: ADME, organism-based, Macaca fascicularis; parameters: dose 1 mg/kg, route oral; conditions: in vivo; method in brief: as §3
[27] = AUC (0 to infinity) in cynomolgus monkey at 1 mg/kg, po; assay type: ADME, organism-based, Macaca fascicularis; parameters: time infinity, dose 1 mg/kg, route oral; conditions: plasma; method in brief: as §3
[28] = Stability of the compound in presence of enterobacteria from monkey feces contents under anaerobic condition at 3 to 30 uM after 24 hrs; assay type: ADME, tissue-based; method in brief: as §5
Rattus norvegicus [29] = assay: Drug metabolism in po dosed rat plasma assessed as formation of 4-phenoxy benzoic acid; assay type: ADME, organism-based; conditions: in vivo

Chain of Sphingosine 1-phosphate receptor 3 (Q99500 whole entry): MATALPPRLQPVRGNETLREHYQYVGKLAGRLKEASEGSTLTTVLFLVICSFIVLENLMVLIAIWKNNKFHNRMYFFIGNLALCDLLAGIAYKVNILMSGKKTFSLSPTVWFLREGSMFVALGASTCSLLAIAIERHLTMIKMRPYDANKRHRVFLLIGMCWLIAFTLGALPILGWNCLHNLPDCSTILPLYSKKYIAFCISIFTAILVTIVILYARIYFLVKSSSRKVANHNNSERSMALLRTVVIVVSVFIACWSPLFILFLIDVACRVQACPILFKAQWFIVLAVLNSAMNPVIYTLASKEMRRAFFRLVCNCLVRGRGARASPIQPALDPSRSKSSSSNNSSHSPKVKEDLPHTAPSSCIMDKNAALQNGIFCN
Chain of Sphingosine 1-phosphate receptor 1 (P21453 whole entry): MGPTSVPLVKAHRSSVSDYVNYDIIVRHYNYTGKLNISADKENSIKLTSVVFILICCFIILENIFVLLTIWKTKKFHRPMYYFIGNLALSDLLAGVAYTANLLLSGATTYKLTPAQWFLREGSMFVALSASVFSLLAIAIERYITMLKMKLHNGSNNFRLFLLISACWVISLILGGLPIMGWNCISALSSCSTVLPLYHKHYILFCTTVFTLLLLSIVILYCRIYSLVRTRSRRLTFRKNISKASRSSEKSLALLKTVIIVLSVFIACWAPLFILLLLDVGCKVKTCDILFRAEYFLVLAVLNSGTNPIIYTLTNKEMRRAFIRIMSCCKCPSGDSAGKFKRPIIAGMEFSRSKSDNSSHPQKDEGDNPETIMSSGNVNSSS

SMILES	EC50 [1]	EC50 [2]	ED50 (Rattus norvegicus [3])	inhibition in vivo at 1 mg/kg (Rattus norvegicus [4])	other results
CCc1cc(CN2CC(C(=O)O)C2)sc1-c1ncc(-c2ccc(OC(C)C)c(C(C)C)c2)s1	1.3 nM	> 20000 nM	0.53 mg/kg		
CCc1cc(-c2cnc(-c3sc(CN4CC(C(=O)O)C4)cc3CC)s2)ccc1OC(C)C	3.4 nM	> 20000 nM	0.16 mg/kg		
CCc1nc(CN2CC(C(=O)O)C2)ccc1-c1ncc(-c2ccc(OC(C)C)c(C)c2)s1	5.5 nM	> 20000 nM		39%	
CCc1cc(CN2CC(C(=O)O)C2)sc1-c1ncc(-c2ccc(C(C)C)c(C)c2)s1	3.5 nM	> 20000 nM	1.07 mg/kg		
CCc1cc(CN2CC(C(=O)O)C2)sc1-c1ncc(-c2ccc(OC(C)C)c(F)c2)s1	5.8 nM	> 20000 nM	0.48 mg/kg		
CCc1cc(CN2CC(C(=O)O)C2)sc1-c1cnc(-c2ccc(Oc3ccccc3)cc2)o1	300 nM	> 20000 nM			
CCc1cc(CN2CC(C(=O)O)C2)sc1-c1nnc(-c2ccc(Oc3ccccc3)cc2)s1	25 nM	> 20000 nM			inhibition (Rattus norvegicus [4]): inactive
CCc1nc(CN2CC(C(=O)O)C2)ccc1-c1cnc(-c2ccc(OC(C)C)c(C)c2)s1	2.8 nM	> 20000 nM		17%	
CCc1cc(CN2CC(C(=O)O)C2)sc1-c1cc(-c2ccc(Oc3ccccc3)cc2)no1	15 nM	> 20000 nM			inhibition (Rattus norvegicus [4]): inactive
CCc1cc(CN2CC(C(=O)O)C2)sc1-c1cc(-c2ccc(Oc3ccccc3)cc2)on1	22 nM	> 20000 nM		2%	
CCc1cc(CN2CC(C(=O)O)C2)sc1-c1cnc(-c2ccc(Oc3ccccc3)cc2)s1	35 nM	> 20000 nM		25%	
CCc1cc(CN2CC(C(=O)O)C2)sc1-c1ncc(-c2ccc(Oc3ccccc3)cc2)s1	4.5 nM	> 20000 nM		42%	Ratio EC50 (Homo sapiens): > 4400
CCc1cc(-c2ncc(-c3ccc(CN4CC(C(=O)O)C4)nc3CC)s2)ccc1CC(C)C	5.4 nM	> 20000 nM	0.74 mg/kg		
CCc1cc(CN2CC(C(=O)O)C2)sc1-c1ncc(-c2ccc(O[C@@H](C)CC)c(C)c2)s1	6 nM	> 20000 nM	0.32 mg/kg		
CCc1cc(CN2CC(C(=O)O)C2)sc1-c1ncc(-c2ccc(OC(C)C)cc2)s1	10 nM	> 20000 nM		52%	
CCCc1cc(-c2cnc(-c3sc(CN4CC(C(=O)O)C4)cc3CC)s2)ccc1OC(C)C	1.1 nM	400 nM		73%	
O=C(O)c1ccc(Oc2ccccc2)cc1					Activity [5]: Active
CCc1nc(CN2CC(C(=O)O)C2)ccc1-c1cnc(-c2ccc(CC(C)C)c(C)c2)s1	4.1 nM	> 20000 nM	0.64 mg/kg		
CCc1cc(CN2CC(C(=O)O)C2)sc1-c1ncc(-c2ccc(OC(C)C)c(Cl)c2)s1	3.2 nM	> 20000 nM		54%	
CCc1cc(-c2cnc(-c3ccc(CN4CC(C(=O)O)C4)nc3CC)s2)ccc1OC(C)C	4 nM	> 20000 nM	0.49 mg/kg		bioavailability [6]: 75.4%; Cmax [7]: 150 ng/mL; clearance [8]: 1.75 mL/min/kg; Tmax [9]: 5 h; half-life [10]: 16.7 h; AUC(0-inf) [11]: 3730 ng·h/mL; Vd [12]: 1.46 L/kg
CCc1cc(CN2CC(C(=O)O)C2)sc1-c1ncc(-c2ccc(OC(C)C)c(C)c2)s1	3.4 nM	> 20000 nM	0.07 mg/kg		Stability [13]: Stable; bioavailability [14]: 70.6%; half-life [15]: 11.5 h; Cmax [16]: 630 ng/mL; Vd [17]: 5.37 L/kg; clearance [8]: 2 mL/min/kg; AUC(0-inf) [18]: 5140 ng·h/mL; Tmax [19]: 5 h; Stability [20]: Stable; bioavailability [21]: > 90%; Stability [22]: Stable; Cmax [23]: 340 ng/mL; Vd [12]: 0.89 L/kg; clearance [24]: 6.72 mL/min/kg; half-life [25]: 7.2 h; Tmax [26]: 4 h; AUC(0-inf) [27]: 8690 ng·h/mL; Stability [28]: Stable
CCc1cc(CN2CC(C(=O)O)C2)sc1-c1ncc(-c2ccc(O[C@H](C)CC)c(C)c2)s1	8 nM	> 20000 nM		27%	
CCc1cc(CN2CC(C(=O)O)C2)sc1-c1noc(-c2ccc(Oc3ccccc3)cc2)n1		> 20000 nM	0.41 mg/kg		Stability [13]: Unstable; Stability [20]: Unstable; Drug metabolism (Rattus norvegicus [29]): Active; Stability [22]: Unstable; Stability [28]: Unstable
CCc1cc(CN2CC(C(=O)O)C2)sc1-c1cnc(-c2ccc(OC(C)C)c(C)c2)s1	11 nM	> 20000 nM	0.19 mg/kg		
CCc1cc(CN2CC(C(=O)O)C2)sc1-c1nnc(-c2ccc(Oc3ccccc3)cc2)o1	54 nM	> 20000 nM			
CCc1cc(CN2CC(C(=O)O)C2)sc1-c1ncc(-c2ccc(Oc3ccccc3)cc2)o1	90 nM	> 20000 nM			
